Consider two compounds from paper PMC9043769 (RSC Advances, 2021).

Assay [1] has as its system HeLa cervical carcinoma cells. In words: MTT cytotoxicity assay, 72 h. It is filed as cell-based, human. The method, boiled down: (§1)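 Cell lines (ATCC) grown in DMEM with […], 10% FCS and antibiotic–antimycotic at 37 °C, 5% CO2. […] IC50 was calculated from means of at least two or three independent experiments in triplicate or quadruplicate.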
Assay [2] concerns CEM T-lymphoblastic leukemia cells. The experiment in a line: alamarBlue. Type of assay: cell-based, human. To be noted: read-out: IC50, after 72 h incubation, CEM. The method, boiled down: (§2)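 CEM cells grown in RPMI 1640 with 20% FBS; G-361 and BJ cells in DMEM with 10% FBS. All media had 2 mM L-glutamine and 1% penicillin-streptomycin, 37 °C, 5% CO2. Six concentrations of compound, 0.2–50 μM (3× dilution), were applied for 72 h, with a resazurin (alamarBlue) read-out. IC50 came from means of at least two or three independent experiments in triplicate or quadruplicate.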

For assay [3], the system named is MRC-5 normal fetal lung fibroblasts. The experiment in a line: MTT cytotoxicity assay, 72 h. As to conditions: read-out: IC50, after 72 h incubation, MRC-5. It is filed as cell-based, human.
Assay [4] concerns MCF-7 (ER+ breast adenocarcinoma) cells. In words: MTT cytotoxicity assay, 72 h. It is filed as cell-based, human. To be noted: for IC50: read-out: IC50, after 72 h incubation, MCF-7. The method, boiled down: as §1
For assay [5], the system named is PC-3 prostate cancer cells. The experiment in a line: MTT cytotoxicity assay, 72 h. It is filed as cell-based, human. The method, boiled down: as §1
The subject of assay [6] is G-361 malignant melanoma cells. The experiment in a line: alamarBlue. It is filed as cell-based, human. As to conditions: read-out: IC50, after 72 h incubation, G-361. The method, boiled down: as §2
The test system of assay [7] is MDA-MB-231 (ER− breast adenocarcinoma) cells. In words: MTT cytotoxicity assay, 72 h. Type of assay: cell-based, human. As to conditions: read-out: IC50, after 72 h incubation, MDA-MB-231. The method, boiled down: as §1
Assay [8] has as its system BJ human foreskin fibroblasts. In words: alamarBlue. Type of assay: cell-based. To be noted: read-out: IC50, after 72 h incubation, BJ, normal fibroblasts. The method, boiled down: as §2
In assay [9] the test system is HT-29 colon adenocarcinoma cells. In words: MTT cytotoxicity assay, 72 h. To be noted: read-out: IC50, after 72 h incubation, HT-29. Type of assay: cell-based, human. The method, boiled down: as §1
Assay [10] has as its system A549 lung adenocarcinoma cells. The experiment in a line: MTT cytotoxicity assay, 72 h. Type of assay: cell-based, human. To be noted: read-out: IC50, after 72 h incubation, A549. The method, boiled down: as §1

Where two headings read alike, the source gives them in different places.

For `N.N.[Cl][Pt][Cl]` [Cis-Pt, cisplatin], the IC50 in [1] (read-out: IC50, after 72 h incubation, HeLa, MTT) is 2.1 µM; in [2], 0.8 µM; in [3] (MTT, 72 h, normal cells), 0.2 µM; in assay [4] (MTT, 72 h), 1.6 µM; in [5] (read-out: IC50, after 72 h incubation, PC-3, MTT), 4.5 µM; in assay [6], 4.5 µM. Besides, the half-maximal inhibitory concentration (IC50) in [7] (MTT, 72 h) worked out at 2.6 µM; in assay [8] it was 9.6 µM; in assay [9] (MTT, 72 h), 4.1 µM; in [10] (MTT, 72 h), 3.2 µM.
Regarding `C[C@]12CCC(=O)C(O)=C1CC[C@@H]1[C@@H]2CC[C@]2(C)C(=O)CC[C@@H]12` [For, formestane], the IC50 in [1] (Homo sapiens, HeLa, read-out: IC50, after 72 h incubation, HeLa) was 3.4 µM; in assay [3] (Homo sapiens, MRC5, 72 h), more than 100 µM; in assay [4] (Homo sapiens, MCF7, 72 h), more than 100 µM; in [5] (Homo sapiens, read-out: IC50, after 72 h incubation, PC-3), 26.4 µM; in assay [7] (Homo sapiens, MDA-MB-231, 72 h), 19.6 µM; in assay [9] (Homo sapiens, HT-29, 72 h), more than 100 µM. In addition, the IC50 in assay [10] (Homo sapiens, A549, 72 h) stood at 38.6 µM. For the same compound, the “Toxicity toward MCF-7 tumor cells (in words)” value in assay [4] (MTT, 72 h) is “no toxicity”.
